# In the library only some 1.5% were active in any assay of this set; here they are far more common.
# APJ ag: APJ receptor agonism. 0.11% of 330,000 active. CHO-K1 APJ PathHunter beta-arrestin, luminescence; 0% DMSO wells, 100% apelin. activation, % at 20 µM. P35414;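 active means activation more than six SD over the plate average, tested at 20 µM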;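 further: 0% = DMSO alone and 100% = apelin-13 at 10 nM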
#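 Material: CHO-K1 APJ beta-arrestin complementation cell line; Input: cell density 1000 per well; Incubation: compound stimulation 90 min at 25 °C, detection 60 min; Signal: luminescence from split beta-galactosidase complementation, Galacton Star/Emerald II substrate; Controls: DMSO-only wells as negative, 10 nM Apelin-13 as positive control.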
# EBI2 antag: blocks human EBI2 receptor beta-arrestin signaling; EBI2 beta-arrestin recruitment, luminescence, 7a,25-OHC stimulated; inhibition, % at 5 µM; 0.81% of 360,000 active; in the data active means inhibition above about 38%;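 further: enzyme fragment complementation signal reports receptor beta-arrestin coupling in cells; 0% = agonist plus DMSO wells and 100% = wells without agonist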
# Target sequence (P32249 whole entry, looked up, the tested form may be a part): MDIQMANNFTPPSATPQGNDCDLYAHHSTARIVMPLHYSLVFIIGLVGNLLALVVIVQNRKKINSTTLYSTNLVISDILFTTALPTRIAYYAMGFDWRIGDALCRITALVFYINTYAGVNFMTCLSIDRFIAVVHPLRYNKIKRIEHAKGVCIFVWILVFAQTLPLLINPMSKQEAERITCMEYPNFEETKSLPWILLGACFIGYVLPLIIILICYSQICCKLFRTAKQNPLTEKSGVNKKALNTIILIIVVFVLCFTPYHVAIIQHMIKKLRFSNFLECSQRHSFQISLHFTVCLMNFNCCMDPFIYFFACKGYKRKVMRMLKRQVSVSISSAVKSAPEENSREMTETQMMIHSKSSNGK
# CCR6 antag: blocks CCL20-driven beta-arrestin recruitment at human CCR6; P51684; CHO-K1 CCR6 PathHunter beta-arrestin, luminescence, CCL20-stimulated; inhibition, % at 20 µM; 0.49% of 340,000 active; AID 493098;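 active means compounds whose inhibition of the agonist-driven luminescence signal at 20 µM reaches about 50%, limit read from the data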;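 further: cells stimulated with CCL20 at 14 nM final; plate controls were DMSO with CCL20 for no effect and DMSO without agonist for full effect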
# APJ antag: APJ receptor antagonism; P35414; CHO-K1 APJ beta-arrestin complementation, luminescence; inhibition, % at 20 µM; 0.32% of 330,000 active; AID 2521;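 active means inhibition above about 40% at 20 µM, limit read from the data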;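 further: cells challenged with 10 nM apelin-13 agonist together with compound; plate controls were apelin-13 plus DMSO wells for no effect and DMSO wells lacking apelin-13 for full effect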
# CXCR6 inh: inhibitors of human CXCR6 receptor; AID 602244; 0.36% of 360,000 active; CHO-K1 PathHunter CXCR6 beta-arrestin, luminescence; O00574; inhibition, % at 20 µM; in the data active means inhibition above about 34%, passing the limit was not always enough;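 further: antagonist mode with CXCL16 agonist at 10 nM final; 0% = 10 nM CXCL16 with DMSO and 100% = unstimulated wells without agonist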
# EBI2 antag conf: confirmation of human EBI2 receptor antagonists. shares compounds with EBI2 antag. EBI2 beta-arrestin luminescence, 7a,25-OHC antagonism. inhibition, % at 5 µM. 29% of 2,400 active;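 active means inhibition of at least 50%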
# EBI2 ag: counter-screen for EBI2 antagonists: EBI2 agonist activity | 2,400 tested, under 10 active | activation, % at 5 µM | AID 652000 | shares compounds with EBI2 antag | EBI2-expressing cells, agonist mode, luminescence, 60 min; 0% vehicle, 100% 7α,25-dihydroxycholesterol control;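 active means activation of at least 50%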
# bGal counter: beta-galactosidase inhibition counter-screen; shares compounds with EBI2 antag; purified beta-galactosidase, luminescent Galacton Star, 15 min; inhibition, % at 5 µM; 1% of 2,400 active;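 active means replicate-average signal at least 3 plate SD below neutral wells, shown as high inhibition, flagging enzyme-inhibiting false positives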;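 further: 0% = DMSO wells with enzyme and 100% = wells lacking enzyme; higher means stronger loss of beta-gal luminescence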
# Active calls of the source: *; . = no result given.
SMILES,APJ ag,EBI2 antag,CCR6 antag,APJ antag,CXCR6 inh,EBI2 antag conf,EBI2 ag,bGal counter
COc1cc(/C=C/C(=O)N2CCN(C(=O)/C=C/c3cc(OC)c(OC)c(OC)c3)CC2)cc(OC)c1OC,-1,46*,2,-33,-10,20,-1,-21
O=C(CCCOc1ccccc1)N1CCN(S(=O)(=O)c2cccs2)CC1,-3,29,8,17,4,.,.,.
COc1ccccc1N1CCN(CC(=O)c2c(C)[nH]c3cc(C)ccc23)CC1,-3,40*,-13,6,9,14,0,-10
COc1ccc(C2c3ccc(O)cc3Oc3ncn4nc(-c5cccnc5)nc4c32)cc1OC (configuration not stated),-2,81*,13,5,13,55*,-1,9
CCOc1ccc(NC(=S)NN(C)C(=S)Nc2ccc(OCC)cc2)cc1,4,78*,7,-21,-5,38,0,-15
Clc1cccc(Nc2nc(-c3ccncc3)cs2)c1,2,52*,-12,-4,-13,48,0,-8
CCOC(=O)C1CCN(C(=O)COc2ccc(Br)cc2Br)CC1,-4,44*,7,3,-6,15,1,7
CCOc1ccc(N(CC(=O)NCCOc2ccc(C)cc2)S(=O)(=O)c2ccccc2)cc1,2,91*,6,3,11,65*,2,4
COc1ccccc1-c1ccc2c(c1)O[C@@H](CN(C)C(=O)Nc1cccc(F)c1)[C@H](C)CN([C@H](C)CO)S2(=O)=O,.,44*,.,.,-14,2,2,2
CCOc1cc(N2CCOCC2)c(OCC)cc1NC(=O)COC(=O)c1ccccc1OC(F)F,-5,22,11,18,0,.,.,.
O=C(Nc1cc(C(F)(F)F)ccc1N1CCOCC1)c1ccc2ccccc2n1,-3,44*,6,21,1,31,1,10
O=C(Nc1ccccc1)Nc1nc(-c2ccccc2)cs1,3,0,-4,-35,3,.,.,.
COc1ccccc1OCCn1nc2ccccc2c1OC,.,-4,.,.,.,.,.,.
O=C(c1cc(=O)c2ccccc2o1)N1CCN(c2ccccc2F)CC1,-4,64*,5,6,2,33,0,-11
CCc1nc2c(OCc3ccc(C(F)(F)F)cc3)cccn2c1N(C)C(=O)C1CC1,.,6,.,.,2,.,.,.
Cc1ccc(F)c(S(=O)(=O)NC(=O)C2(C)CCN2C(=O)c2cccc3ccccc23)c1 (configuration not stated),.,-4,.,.,3,.,.,.
COc1ccc(-c2cc3c(c4c2ccn4C)C2CCC3C2)cc1OC (configuration not stated),.,-1,.,.,-3,.,.,.
COc1ccc(/C=C2/C(=O)N(c3ccccc3)N=C2C)cc1,2,0,10,12,2,.,.,.
COc1ccccc1CNc1nc(NC(C)C)nc2cc(-c3ccccc3)sc12,.,50*,.,.,3,50*,-2,-8
CCOC(=O)C1=C(O)/C(=C/c2ccccn2)SC1=Nc1ccc(Cl)cc1,-1,88*,24,20,7,86*,1,8
Cc1ccc(OCC(=O)N2CCN(C(=O)c3cccs3)CC2)cc1,-2,60*,-2,-4,-2,41,1,-3
CCCCn1nnnc1C(c1ccccc1)N1CCN(c2ncccc2C(F)(F)F)CC1 (configuration not stated),.,17,.,.,6,.,.,.
CCOC(=O)[C@]12CCC=C1N(Cc1ccc(Cl)cc1Cl)C(=O)[C@H](CC(=O)NCc1cccs1)C2,.,9,.,.,9,.,.,.
Cc1ccc(S(=O)(=O)N[C@H](CNCc2ccccc2)C(C)C)cc1,.,2,.,.,.,.,.,.
COc1cccc(Nc2nc(-c3sc(C)nc3C)cs2)c1,-2,48*,-13,-7,-3,59*,1,4
SMILES,APJ ag,EBI2 antag,CCR6 antag,APJ antag,CXCR6 inh,EBI2 antag conf,EBI2 ag,bGal counter
O=C(Nc1ccc2c(c1)OCO2)N1CCN(c2ccccc2Cl)CC1,-6,50*,6,13,4,37,-1,3
O=C(NCc1cccnc1)c1cc(C2CCCN(C(=O)c3cccc(O)c3)C2)on1 (configuration not stated),.,-5,.,.,-2,.,.,.
COc1ccc(N2CCN(C(=O)c3cc4c(C)nc5ccccc5c4o3)CC2)cc1,-2,54*,2,9,1,43,1,8
CC(C)N(C)c1ncnc2c1ncn2[C@H]1CN(Cc2ccc(Cl)cc2)C[C@@H](CO)O1,.,83*,.,.,0,77*,-2,-9
Cc1nc2ccccn2c1-c1csc(Nc2cccc(O)c2)n1,.,8,9,.,-3,.,.,.
COc1ccc(-c2noc(C3CCCN(C(=O)Nc4ccccc4)C3)n2)cc1 (configuration not stated),-2,-4,4,-16,-9,.,.,.
C[C@@H]1CN([C@H](C)CO)C(=O)CCCn2cc(nn2)CO[C@H]1CN(C)C(=O)Nc1ccc2c(c1)OCO2,.,-5,.,.,0,.,.,.
CC(C)Oc1ccc(S(=O)(=O)N2CCOCC2)cc1NC(=O)C1COc2ccccc2O1 (configuration not stated),-1,-6,7,-1,9,.,.,.
O=C(Oc1ccccc1/C=C\C(=O)c1cc2ccccc2o1)c1cccc(F)c1,-4,41,24,10,7,.,.,.
COc1cccc(Nc2nc(-c3sc(N)nc3C)cs2)c1,0,2,6,-34,-7,.,.,.
CCOC(=O)c1c(NC(=O)CS(=O)(=O)c2cn(CC)c3ccccc23)sc2c1CCCCC2,-1,57*,6,20,11,36,-1,6
Cc1ccc2cccc(N=Cc3c(C)[nH]n(-c4ccccc4)c3=O)c2n1,.,78*,89*,.,69*,67*,-1,11
COC(=O)c1cc(NC(=O)c2cc3ccccc3o2)cc(C(=O)OC)c1,1,5,10,-23,11,.,.,.
CCOC(=O)C1CCN(C(=O)/C=C/c2ccc(OC)cc2)CC1,-1,87*,3,-5,-3,75*,0,-5
CNC(=O)/C(C#N)=C/c1ccc(-c2nc3ccccc3s2)o1,0,53*,5,5,1,30,-1,-11
Cc1nnc(SC(C)C(=O)NCC2CCCO2)s1 (configuration not stated),-4,0,1,2,5,.,.,.
CCOc1ccc(OCC(O)CN2CCN(S(=O)(=O)c3cccc(C(F)(F)F)c3)CC2)cc1 (configuration not stated),.,77*,1,.,-5,47,0,6

# Screening results (PubChem BioAssay)
